# Experimental data as given in ChEMBL document CHEMBL4130346, “New quinoline-arylamidine hybrids: Synthesis, DNA/RNA binding and antitumor activity” (Eur J Med Chem, 2017).
# Activity calls are given as the source filed them. The calls are words filed in the database; no cut-off is given here.
# How the values were obtained:
# K562 [1] = experiment: Cell cycle arrest in human K562 cells assessed as decrease in cell levels at G2-M phase at 10^-5 mol/dm'3 after 24 hrs by propidium iodide staining-based flow cytometric method; type: functional
# Calf thymus DNA [2] = experiment: Binding affinity to calf thymus DNA assessed as change in melting temperature at 0.3 compound to ds-polynucleotide ratio by spectrophotometric method; type: nucleic-acid assay; conditions: Bos taurus
# How it was run: (§1)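 Thermal melting of ct-DNA (sonicated, filtered) or polyA-polyU in Na cacodylate buffer, I = 0.05 mol dm-3, pH 7.0, at given r = [compound]/[polynucleotide]; polynucleotide as phosphate concentration. Tm from maximum of first derivative, checked by tangent method. ΔTm = Tm(complex) − Tm(free nucleic acid), average of at least two measurements, error ±0.5 °C.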
# [3] = Binding affinity to polyA-polyU (unknown origin) assessed as change in melting temperature at 0.5 compound to ds-polynucleotide ratio by spectrophotometric method; how it was run: as §1
# Calf thymus DNA [4] = experiment: Binding affinity to calf thymus DNA assessed as change in melting temperature at 0.5 compound to ds-polynucleotide ratio by spectrophotometric method; type: nucleic-acid assay; conditions: Bos taurus; how it was run: as §1
# K562 [5] = experiment: Growth inhibition of human K562 cells after 72 hrs by MTT assay; type: functional; conditions: K562, 72 h
# How it was run: (§2)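 Leukemia cells (1x10^5 cells/cm3) were exposed to compound for 72 h, then MTT (5 mg/cm3) was added for 4 h. Formazan was dissolved with 10% SDS in 0.01 mol dm-3 HCl and absorbance read at 595 nm. Percent growth was taken versus untreated control minus background. GI50 came from a variable-slope fit, as mean ± SD of three independent experiments in triplicate.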
# [6] = Binding affinity to polyA-polyU (unknown origin) assessed as change in melting temperature at 0.3 compound to ds-polynucleotide ratio by spectrophotometric method; how it was run: as §1
# [7] = Growth inhibition of MDCK1 cells after 72 hrs by MTT assay; set-up: species or system Canis lupus familiaris; conditions: dog
# How it was run: (§3)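 Adherent cells (2x10^4 cells/cm3) attached overnight, then were exposed to compound for 72 h. Medium was replaced with 5 mg/cm3 MTT, formazan was dissolved in DMSO and absorbance read at 595 nm. Percent growth was taken relative to untreated control minus background. GI50 came from a variable-slope log-inhibitor fit, as mean ± SD of three independent experiments in triplicate.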
# HeLa = experiment: Growth inhibition of human HeLa cells after 72 hrs by MTT assay; type: functional; how it was run: as §3
# K562 [8] = experiment: Cell cycle arrest in human K562 cells assessed as decrease in cell levels at S phase at 10^-5 mol/dm'3 after 24 hrs by propidium iodide staining-based flow cytometric method; type: functional
# [9] = Chemical stability in aqueous solution after several weeks; type: physicochemical; conditions: buffer
# How it was run: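 Aqueous compound solutions were monitored for several weeks by UV-Vis absorbance at 220-900 nm. Linearity with concentration was checked up to 3.5 × 10^-5 mol dm-3, and spectra were recorded at 25–90 °C with reproducibility checked on cooling to 25 °C.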
# Calf thymus DNA [10] = experiment: Binding affinity to calf thymus DNA assessed as change in melting temperature at 0.1 compound to ds-polynucleotide ratio by spectrophotometric method; type: nucleic-acid assay; conditions: Bos taurus; how it was run: as §1
# K562 [11] = experiment: Cell cycle arrest in human K562 cells assessed as accumulation at G0-G1 phase at 10^-5 mol/dm'3 after 24 hrs by propidium iodide staining-based flow cytometric method; type: functional
# [12] = Solubility of the compound in water; type: physicochemical
# Caco-2 = experiment: Growth inhibition of human Caco2 cells after 72 hrs by MTT assay; type: functional; conditions: Caco-2, 72 h; how it was run: as §3
# Raji = experiment: Growth inhibition of human Raji cells after 72 hrs by MTT assay; type: functional; how it was run: as §2
# [13] = Binding affinity to polyA-polyU (unknown origin) assessed as change in melting temperature at 0.1 compound to ds-polynucleotide ratio by spectrophotometric method; how it was run: as §1
# [14] = Binding affinity to polyA-polyU (unknown origin) assessed as hypochromic effect by UV-vis spectrophotometric method
# How it was run: (§4)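 UV-Vis titration at room temperature in Na cacodylate buffer (I = 0.05 mol dm-3, pH 7.0). Portions of ct-DNA or polyA-polyU were added to a fixed compound concentration until saturation, with dilution correction. Polynucleotide was measured as phosphate. Ks and n were obtained by Scatchard analysis, together with the hypochromic change at the absorption maximum.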
# Calf thymus DNA [15] = experiment: Binding affinity to calf thymus DNA assessed as hypochromic effect by UV-vis spectrophotometric method; type: nucleic-acid assay; conditions: Bos taurus; how it was run: as §4
# Calf thymus DNA [16] = experiment: Binding affinity to calf thymus DNA by UV-vis spectrophotometric method; type: nucleic-acid assay; conditions: Bos taurus; how it was run: as §4
# [17] = Binding affinity to polyA-polyU (unknown origin) by UV-vis spectrophotometric method; how it was run: as §4
# Calf thymus DNA [18] = experiment: Disruption of calf thymus DNA helix at 0.1, 0.3, 0.5, 0.7 compound to ds-polynucleotide ratio by CD-spectrophotometric method; type: nucleic-acid assay; conditions: Bos taurus
# How it was run: (§5)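 Induced CD spectra were recorded in 1 cm quartz cuvettes in Na cacodylate buffer (I = 0.05 mol dm-3, pH 7.0) with ct-DNA or polyA-polyU. Compound was added at r = [compound]/[polynucleotide] = 0.1, 0.3, 0.5 and 0.7. The CD signal was followed as a function of r.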
# [19] = Binding affinity to polyA-polyU (unknown origin) major groove at 0.1, 0.3, 0.5, 0.7 compound to ds-polynucleotide ratio by CD-spectrophotometric method; how it was run: as §5
# Calf thymus DNA [20] = experiment: Binding affinity to calf thymus DNA minor groove at 0.1, 0.3, 0.5, 0.7 compound to ds-polynucleotide ratio by CD-spectrophotometric method; type: nucleic-acid assay; conditions: Bos taurus; how it was run: as §5
# [21] = Solubility of the compound in DMSO; type: physicochemical
# K562 [22] = experiment: Cell cycle arrest in human K562 cells assessed as accumulation at sub-G0 phase at 10^-5 mol/dm'3 after 24 hrs by propidium iodide staining-based flow cytometric method; type: functional
# [23] = Induction of polyA-polyU (unknown origin) intercalation at 0.1, 0.3, 0.5, 0.7 compound to ds-polynucleotide ratio by CD-spectrophotometric method; how it was run: as §5
Structure (SMILES),Activity (K562 [1]),ΔTm (Calf thymus DNA [2]) [°C],ΔTm [3] [°C],ΔTm (Calf thymus DNA [4]) [°C],GI50 (K562 [5]) [µM],ΔTm [6] [°C],GI50 at 72 h [7] [µM],GI50 (HeLa) [µM],Activity (K562 [8]),Stability [9],ΔTm (Calf thymus DNA [10]) [°C],solubility [12] [µM],GI50 (Caco-2) [µM],GI50 (Raji) [µM],ΔTm [13] [°C],Activity [14],Activity (Calf thymus DNA [15]) [%],log Ks (Calf thymus DNA [16]),log Ks [17],Activity (Calf thymus DNA [20]),further results
CC(C)CNC(=N)c1ccc(Oc2ccnc3cc(Cl)ccc23)cc1.Cl.Cl.Cl,Active,1.97,-0.44,1.85,16.9,-0.8,30.3,52.3,Active,Stable,1.91,1000,71.9,25.5,-0.71,,,,,,Activity (K562 [11]): Active
Cl.Cl.Cl.N=C(NC1CCCC1)c1ccc2nc(-c3ccc(OCCNc4ccnc5cc(Cl)ccc45)cc3)[nH]c2c1,,7.8,4.67 to 35.4,7.8,11.4,1.14,99.2,> 100,Active,Stable,3.71,1000,> 100,17.1,3.02,49.7%,24.4,6.29,6.81,Active,Activity (Calf thymus DNA [18]): Active; Activity [19]: Active
N#Cc1ccc2nc(-c3ccc(Oc4ccnc5cc(Cl)ccc45)cc3)[nH]c2c1,,,,,> 100,,93.1,> 100,,Stable,,,> 100,> 100,,,,,,Active,solubility [21]: 1000 µM
Cl.Cl.Cl.N=C(NC1CCCC1)c1ccc(Oc2ccnc3cc(Cl)ccc23)cc1,Active,1.43,0.28,1.51,18.8,0.65,35,48.6,Active,Stable,1.35,1000,13.5,19.7,0.64,,,,,,Activity (K562 [11]): Active
N#Cc1ccc2nc(-c3ccc(OCCNc4ccnc5cc(Cl)ccc45)cc3)[nH]c2c1,,2.58,,2.6,7.8,,22.1,56.6,,Stable,3.96,,28.3,5.2,,,,,,Active,Activity (Calf thymus DNA [18]): Active; solubility [21]: 1000 µM
N#Cc1ccc(OCCNc2ccnc3cc(Cl)ccc23)cc1,Active,,,,7.2,,> 100,84.4,Active,Stable,,,95.3,6.2,,inactive,26.2,,inactive,,Activity (K562 [11]): Active; solubility [21]: 1000 µM
CC(C)CNC(=N)c1ccc2nc(-c3ccc(OCCNc4ccnc5cc(Cl)ccc45)cc3)[nH]c2c1.Cl.Cl.Cl,Active,8.15,,8.67,15.1,0.75,94.1,> 100,Active,Stable,4.31,1000,> 100,28.5,1.24,26%,32.2,6.51,7.02,Active,Activity (Calf thymus DNA [18]): Active; Activity [19]: Active; Activity (K562 [22]): Active
Cl.Cl.Cl.Clc1ccc2c(NCCOc3ccc(-c4nc5ccc(C6=NCCN6)cc5[nH]4)cc3)ccnc2c1,,,8.86 to 33.5,,8.6,5.16,> 100,> 100,Active,Stable,5.75,1000,117,27.5,4.62,37.7%,21.6 to 26,,6.71,Active,Activity (Calf thymus DNA [18]): Active; Activity [19]: Active; Activity (K562 [22]): Active
N#Cc1ccc(Oc2ccnc3cc(Cl)ccc23)cc1,,,,,86.7,,88.5,> 100,,Stable,,,> 100,91.4,,,,,,,solubility [21]: 1000 µM
Cl.Cl.Clc1ccc2c(Oc3ccc(-c4nc5ccc(C6=NCCCN6)cc5[nH]4)cc3)ccnc2c1,,3.31,1.82,3.89,21.6,1.98,67.1,64.4,,Stable,3.3,1000,34.5,50.5,2.84,15.5%,25.5,6.96,7.29,Active,Activity [23]: Active
CC(C)CNC(=N)c1ccc2nc(-c3ccc(Oc4ccnc5cc(Cl)ccc45)cc3)[nH]c2c1.Cl.Cl.Cl,,1.41,0.25,2.08,59.7,0.78,53.5,57,,Stable,1.07,1000,43.2,46.7,1.64,17.9%,60.2,5.88,6.05,Active,Activity [23]: Active
